Data as given in ChEMBL document CHEMBL1158040, “Biological activities and 3D QSAR studies of a series of Delisea pulchra (cf. fimbriata) derived natural products” (J Nat Prod, 2006).
≈ marks a conversion by molar mass, not a printed value. Calls of active or inactive are those of the source. The calls are words filed in the database; no cut-off is given here.

What was measured:
Lu1 = assay: Cytotoxicity against human Lu1 cells; format: functional; conditions: read-out: ED50 (the source's name)
KB [1] = assay: Cytotoxicity against human KB cells; format: functional; conditions: read-out: ED50 (the source's name)
KB [2] = assay: Cytotoxicity against vinblastine-sensitive human KB cells; format: functional; conditions: read-out: ED50 (the source's name)
KB [3] = assay: Cytotoxicity against vinblastine-resistant human KB cells; format: functional; conditions: read-out: ED50 (the source's name)
Outline: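 The vinblastine-resistant KB-V1 line was tested both with and without added vinblastine in the cultured tumour-cell cytotoxicity panel. Results are reported as ED50.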

LNCaP = assay: Cytotoxicity against human LNCAP cells; format: functional; conditions: read-out: ED50 (the source's name)
ZR-75-1 = assay: Cytotoxicity against human ZR-75-1 cells; format: functional; conditions: read-out: ED50 (the source's name)
Escherichia coli [4] = assay: Antimicrobial activity against Escherichia coli at 10 ug; format: functional, organism-based
Outline: (§1)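 Direct bioautography: each compound is spotted onto TLC plates and the solvent evaporated. The test organism is then grown directly on the plate. Growth inhibition is scored at the spot as active (+) or very active (++). Where a number is given, it is the radius in mm of the inhibition zone around the spot.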

Escherichia coli [5] = assay: Antimicrobial activity against Escherichia coli at 5 ug; format: functional, organism-based; outline: as §1
Escherichia coli [6] = assay: Antimicrobial activity against Escherichia coli at 1 ug; format: functional, organism-based; outline: as §1
Escherichia coli [7] = assay: Antimicrobial activity against Escherichia coli at 0.1 ug; format: functional, organism-based; outline: as §1
Micrococcus luteus [8] = assay: Antimicrobial activity against Micrococcus luteus at 10 ug; format: functional, organism-based; outline: as §1
Micrococcus luteus [9] = assay: Antimicrobial activity against Micrococcus luteus at 5 ug; format: functional, organism-based; outline: as §1
Micrococcus luteus [10] = assay: Antimicrobial activity against Micrococcus luteus at 1 ug; format: functional, organism-based; outline: as §1
Micrococcus luteus [11] = assay: Antimicrobial activity against Micrococcus luteus at 0.1 ug; format: functional, organism-based; outline: as §1
Bacillus subtilis [12] = assay: Antimicrobial activity against Bacillus subtilis at 10 ug; format: functional, organism-based; outline: as §1
Bacillus subtilis [13] = assay: Antimicrobial activity against Bacillus subtilis at 5 ug; format: functional, organism-based; outline: as §1
Bacillus subtilis [14] = assay: Antimicrobial activity against Bacillus subtilis at 1 ug; format: functional, organism-based; outline: as §1
Penicillium oxalicum [15] = assay: Antimicrobial activity against Penicillium oxalicum at 10 ug; format: functional; conditions: read-out: IZ; outline: as §1
Penicillium oxalicum [16] = assay: Antimicrobial activity against Penicillium oxalicum at 5 ug; format: functional; conditions: read-out: IZ; outline: as §1
Penicillium oxalicum [17] = assay: Antimicrobial activity against Penicillium oxalicum at 1 ug; format: functional; outline: as §1
Plasmodium falciparum [18] = assay: Antimalarial activity against chloroquine-sensitive Plasmodium falciparum D6; format: functional, organism-based
Outline: (§2)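 In vitro growth inhibition of Plasmodium falciparum clones D6 (chloroquine-sensitive) and W2 (chloroquine-resistant); IC50 reported in μg/mL.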

Plasmodium falciparum [19] = assay: Antimalarial activity against chloroquine-resistant Plasmodium falciparum W2; format: functional, organism-based; outline: as §2
[20] = Selectivity index, ratio of IC50 for human KB cells to IC50 for Plasmodium falciparum D6; format: toxicity, cell-based; conditions: KB cells versus Plasmodium falciparum D6, read-out: Ratio IC50
Outline: (§3)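 Plasmodium falciparum clones were assayed in vitro: D6 (chloroquine-sensitive) and W2 (chloroquine-resistant). IC50 is in μg/mL. The selectivity index is the ratio of the antimalarial to the cytotoxic activity.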

[21] = target: Human immunodeficiency virus type 1 reverse transcriptase (Human immunodeficiency virus 1, UniProt Q72547); assay: Inhibition of HIV1 RT at 200 uM
Outline: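 HIV-1 reverse transcriptase inhibition was measured in an ELISA-based system.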

[22] = Inhibition of TK assessed as residual activity at 200 ug/ml
Outline: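 The enzyme was tyrosine kinase p56lck, with test compounds at 200 μg/mL. The read-out is the remaining enzyme activity.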

Penicillium oxalicum [23] = assay: Antimicrobial activity against Penicillium oxalicum at 0.01 ug; format: functional; conditions: read-out: IZ; outline: as §1
[24] = Cytotoxicity against human BCA1 cells; format: functional; conditions: read-out: ED50 (the source's name)
HT-1080 = assay: Cytotoxicity against human HT1080 cells; format: functional; conditions: read-out: ED50 (the source's name)
[25] = Cytotoxicity against human MEL-2 cells; format: functional; conditions: MEL2, read-out: ED50 (the source's name)
[26] = Cytotoxicity against human Col1 cells; format: functional; conditions: read-out: ED50 (the source's name)
P388 = assay: Cytotoxicity against mouse P388 cells; format: functional; conditions: read-out: ED50 (the source's name)
A-431 = assay: Cytotoxicity against human A431 cells; format: functional; conditions: read-out: ED50 (the source's name)
[27] = Cytotoxicity against human U373 cells; format: functional, U-373MG ATCC; conditions: U373 MG, read-out: ED50 (the source's name)
Plasmodium falciparum [28] = assay: Antimalarial activity against chloroquine-sensitive Plasmodium falciparum D6 at 10 ug/ml; format: functional
[29] = Selectivity index, ratio of IC50 for human KB cells to IC50 for Plasmodium falciparum W2; format: toxicity, cell-based; conditions: KB cells versus Plasmodium falciparum W2, read-out: Ratio IC50; outline: as §3

## CCC[C@@H](O)C1=C(Br)C(=C(Br)Br)OC1=O
Lu1
  EC50: 1.7 µg/mL (≈ 4.2 µM)
KB [1]
  EC50: 0.5 µg/mL (≈ 1.23 µM)
KB [2]
  EC50: 0.6 µg/mL (≈ 1.48 µM)
KB [3]
  EC50: 9.5 µg/mL (≈ 23.5 µM)
LNCaP
  EC50: 6.7 µg/mL (≈ 16.5 µM)
ZR-75-1
  EC50: 0.3 µg/mL (≈ 0.741 µM)
Escherichia coli [4]
  Activity: Active
Escherichia coli [5]
  Activity: Active
Escherichia coli [6]
  Activity: inactive
Escherichia coli [7]
  Activity: inactive
Micrococcus luteus [8]
  Activity: Active
Micrococcus luteus [9]
  Activity: Active
Micrococcus luteus [10]
  Activity: Active
Micrococcus luteus [11]
  Activity: Active
Bacillus subtilis [12]
  Activity: Active
Bacillus subtilis [13]
  Activity: Active
Bacillus subtilis [14]
  Activity: Active
Penicillium oxalicum [15]
  zone of inhibition at 10 µg/disc: 20 mm
Penicillium oxalicum [16]
  zone of inhibition at 5 µg/disc: 23 mm
Penicillium oxalicum [17]; read-out: IZ
  zone of inhibition at 1 µg/disc: 17 mm
Plasmodium falciparum [18]
  IC50: 2.8 µg/mL (≈ 6.92 µM)
Plasmodium falciparum [19]
  IC50: > 10 µg/mL
[20]
  selectivity ratio: < 1
[21]
  IC50: 700 µM
[22]
  Activity: 4.5%
Penicillium oxalicum [23]
  zone of inhibition at 0.01 µg/disc: 4 mm

## CCCCC1=C(Br)/C(=C/Br)OC1=O
[24]
  EC50: 9.8 µg/mL (≈ 31.6 µM)
HT-1080
  EC50: 2.2 µg/mL (≈ 7.1 µM)
Lu1
  EC50: > 20 µg/mL
[25]
  EC50: 5.3 µg/mL (≈ 17.1 µM)
[26]
  EC50: > 20 µg/mL
KB [1]
  EC50: > 20 µg/mL
KB [2]
  EC50: > 20 µg/mL
KB [3]
  EC50: > 20 µg/mL
P388
  EC50: > 5 µg/mL
A-431
  EC50: > 20 µg/mL
LNCaP
  EC50: 7.3 µg/mL (≈ 23.5 µM)
ZR-75-1
  EC50: 10.2 µg/mL (≈ 32.9 µM)
[27]
  EC50: 10 µg/mL (≈ 32.3 µM)
Escherichia coli [4]
  Activity: Active
Escherichia coli [5]
  Activity: inactive
Escherichia coli [6]
  Activity: inactive
Escherichia coli [7]
  Activity: inactive
Micrococcus luteus [8]
  Activity: Active
Micrococcus luteus [9]
  Activity: Active
Micrococcus luteus [10]
  Activity: Active
Micrococcus luteus [11]
  Activity: inactive
Bacillus subtilis [12]
  Activity: Active
Bacillus subtilis [13]
  Activity: inactive
Bacillus subtilis [14]
  Activity: inactive
Penicillium oxalicum [15]
  zone of inhibition at 10 µg/disc: 3 mm
Penicillium oxalicum [16]
  zone of inhibition at 5 µg/disc: 3 mm
Penicillium oxalicum [17]
  Activity: inactive
Plasmodium falciparum [28]
  Activity: >50%

## C=C[C@H]1CN2CC[C@H]1C[C@H]2[C@H](O)c1ccnc2ccc(OC)cc12 [QUININE]
KB [1]
  EC50: > 20 µg/mL
Plasmodium falciparum [18]
  IC50: 0.011 µg/mL (≈ 0.0339 µM)
Plasmodium falciparum [19]
  IC50: 0.029 µg/mL (≈ 0.0894 µM)
[20]
  selectivity ratio: > 1830
[29]
  selectivity ratio: > 700
